# Compound activity as filed in PubChem.
# PMI activator = activators of human phosphomannose isomerase; actives 0.005% (n = 190,000); purified human PMI, coupled resazurin fluorescence, 20 min; active compounds read high; 1 = vehicle control, 0 substrate-free wells; activation factor at 20 µM; AID 1214;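 active = activation factor of 2 or more at 20 µM, relative to plate controls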
# ROMK primary = modulates human ROMK potassium channel activity | P48048 | Tet-inducible ROMK, thallium flux fluorescence; actives lie on both sides | B-score at 10 µM | actives 2% (n = 130,000) | AID 1918;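 active = signal ratio slope over the read window, or its plate-corrected B-score, at least 3 SD from the plate mean, either direction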;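 also: B-score of the F/F0 ratio slope over 7 to 12 s after thallium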
# Target sequence (P48048 whole entry, looked up): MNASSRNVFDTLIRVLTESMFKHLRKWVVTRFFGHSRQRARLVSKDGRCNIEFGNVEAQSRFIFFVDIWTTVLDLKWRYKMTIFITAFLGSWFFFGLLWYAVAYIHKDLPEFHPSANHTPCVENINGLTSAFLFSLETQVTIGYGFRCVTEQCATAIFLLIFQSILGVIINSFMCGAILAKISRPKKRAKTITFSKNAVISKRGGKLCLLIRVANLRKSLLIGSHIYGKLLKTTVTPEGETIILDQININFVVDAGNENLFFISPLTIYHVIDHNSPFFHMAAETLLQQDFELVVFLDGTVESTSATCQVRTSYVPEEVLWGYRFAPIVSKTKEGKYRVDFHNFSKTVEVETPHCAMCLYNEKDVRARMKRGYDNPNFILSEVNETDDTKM
# PMI act satM6P = activators of human phosphomannose isomerase at near-saturating mannose 6-phosphate; P34949; coupled PMI enzyme assay, resazurin fluorescence, 20 min; active compounds read high; 1 = untreated enzyme, 0 = substrate-free blank; activation factor at 20 µM; actives 0.34% (n = 190,000); AID 1216;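 active = activation factor of 2 or more at 20 µM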
#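 Test system: human phosphomannose isomerase with PGI, G6PDH, diaphorase coupling enzymes / Doses: 20 µM compound, 1% DMSO / Times: enzyme reaction with compound 20 min at room temperature / Measured by: Diaphorase-driven resazurin-to-resorufin fluorescence, excitation 544, emission 590 nm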
# Diaph inh CS = inhibits diaphorase or chemically oxidizes, flagging diaphorase assay artifacts; diaphorase resazurin-to-resorufin fluorescence, NADH, 16 min; bacterial (C. kluyveri) enzyme, not human; AID 1217; actives 0.69% (n = 190,000); inhibition, % at 20 µM;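 active = primary screen inhibition at 20 µM above a set limit, cut at about 50% in these data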;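 also: plate controls were DMSO with full reaction for no effect and wells lacking NADH for full effect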
#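 Assay system – diaphorase enzyme from Clostridium kluyveri · Amount – diaphorase 0.14 U/mL (working solution) · Times – reaction incubation of 16 min at room temperature · Controls – No-NADH positive control and DMSO neutral control · Signal – resorufin fluorescence 544/590 nm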
# Diaph act CS = diaphorase activation or chemical reduction counter-screen; actives 0.005% (n = 190,000); activation factor at 20 µM; Diaphorase/resazurin coupled assay, resorufin fluorescence, 16 min; active compounds read high; 1 = vehicle wells, 0 = NADH-free wells; AID 1229;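 active = diaphorase activity raised at least twofold by the compound at 20 µM; inactive = activation factor below 2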
#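 Material: Clostridium kluyveri diaphorase, purified enzyme; Quantity: enzyme 0.07 U/mL final; Medium: HEPES pH 7.4 buffer with MgCl2 and Tween 20; Dosing: single compound dose of 20 µM, 1% DMSO final; Schedule: 16 min reaction at room temperature; Measured by: red resorufin fluorescence at 544/590 nm excitation/emission.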
# G6PDH CS = inhibits Leuconostoc G6PDH, flagging false hits in G6PDH-based assays; inhibition, % at 5 µM; actives 0.12% (n = 200,000); AID 1020; Purified L. mesenteroides G6PDH, diaphorase/resazurin coupled fluorescence, 45 min; in the data active = inhibition above about 50%
# Active calls of the source: *; · = no result given. Only some compounds are listed: those with a hit (about 2.2% of all), similar ones and a draw of the others.
SMILES,PMI activator,ROMK primary,PMI act satM6P,Diaph inh CS,Diaph act CS,G6PDH CS
CC(C)(C)n1ncc2c(=O)n(CC(=O)NCc3ccccc3)cnc21,0.9,4.2*,0.9,19,0.8,-3
Cc1ccc(-c2ccc(=O)n(CC(=O)NCCN3CCCCC3C)n2)cc1 (centres undefined),0.5,·,0.4,53*,0.5,10
CC(=O)NC(Cc1ccccc1C)C(=O)NC1CCN(c2ncccc2[N+](=O)[O-])CC1 (centres undefined),0.9,·,1,4,1,6
COc1ccc(S(=O)(=O)N2CCCC(C(F)(F)F)C2)cc1 (centres undefined),1,-0.32,1,12,0.9,8
O=C(N/N=C/c1ccccc1Cl)c1nc2ccc([N+](=O)[O-])cc2c(=O)[nH]1,0.9,0.62,0.9,58*,0.4,2
COc1cc(/C=N/NC(=O)C(Cc2c[nH]c3ccccc23)NC(=O)OCC(C)C)cc([N+](=O)[O-])c1OCc1ccccc1 (centres undefined),0.9,·,0.5,71*,0.3,15
CCn1c(SCC(=O)c2ccc(O)c(O)c2)nnc1-c1ccc(C)cc1,0.6,·,0.9,56*,0.4,0
Cc1ccc(-c2nc(CSCC(=O)NCCCN3CCOCC3)c(C)o2)cc1,1,0.72,1.1,4,1,4
COc1ccc(-c2csc(NC(=O)c3ccccc3NS(=O)(=O)c3ccc(F)c(F)c3)n2)cc1,0.9,-0.39,0.9,53*,0.5,3
Cn1cccc1C(C(=O)NC1CCCCC1)N(C(=O)Cc1cccs1)C1CC1 (centres undefined),1,0.014,1,9,0.9,2
CC(C)(C)c1ccc(-c2ncccc2O)cc1,0.9,-0.89,0.9,25,0.7,12
CC[n+]1c(/C=C2\C=C(C)CC(C)(C)C2)sc2ccccc21,1.2,-0.3,1.7,31,0.7,2
CCCCCCCCOC(=O)C[N+](C)(C)C/C=C(/C)Cl,1.1,-1.8,1.1,-7,1.1,8
Cc1ccc(-n2cc(CN3CCC(CO)(Cc4cccc(C(F)(F)F)c4)CC3)cn2)cc1,0.9,-2.5,0.9,3,1,7
C/C(=N\Nc1cccc(C(=O)O)c1)c1ccc(Cl)s1,1.8,-1.7,2.6*,10,0.9,-1
O=[N+]([O-])c1cc(/C=N\Nc2nccs2)ccc1O,0.9,0.068,0.9,90*,0.1,4
O/C(=C\c1nc2ccccc2nc1/C=C(\O)c1ccccc1)c1ccccc1,1.3,-2.2,0.8,23,0.8,51*
COC(=O)c1cc(C(=O)N2CCN(c3ccccc3OC)CC2)cc([N+](=O)[O-])c1,1,-1.3,1,0,1,9
O=S(=O)(Nc1ccc2c(c1)nc1n2CCN(Cc2ccccc2)C1)c1ccccc1,1.5,-2.2,1.9,9,0.9,6
Cc1c(Cc2ccccc2)c(=O)oc2c(O)c(O)ccc12,0.2,-0.69,0.3,73*,0.3,40
O=S(=O)(Nc1ccc2c(c1)nc1n2CCN(Cc2ccccc2)C1)c1ccc(F)cc1,1.6,·,2.1*,24,0.8,10
CCN(CC)S(=O)(=O)c1ccc(C(=O)NCCc2cc3c(OC)ccc(OC)c3[nH]c2=O)cc1,0.8,·,0.8,24,0.8,14
CCc1ccc(C2CC(=O)N3CN(c4ccccc4)CSC3=C2C#N)cc1 (centres undefined),1,·,1.5,55*,0.5,19
Cc1ccc(CNC(=O)c2ccc3c(=O)[nH]c4c(C(=O)NCC5CCCO5)sc(=S)n4c3c2)cc1 (centres undefined),0.9,0.14,0.9,79*,0.2,5
N=C1C=CC=C2C1=NC1(CCCCC1)N2O,0.3,·,0.3,64*,0.4,-24
SMILES,PMI activator,ROMK primary,PMI act satM6P,Diaph inh CS,Diaph act CS,G6PDH CS
O=c1c2cc(Br)ccc2nc(-c2ccc([N+](=O)[O-])cc2)n1O,1,1.1,1.2,17,0.8,9
CC(C)Cc1nnc(NC(=O)CSc2nc(-c3ccccc3)cc(=O)[nH]2)s1,1.1,-0.54,1.1,30,0.7,0
NNC(=O)CN1CCCc2ccccc21,1.1,0.33,1,0,1,0
CCC1(C)Cc2c(sc3nnn(Cc4ccccc4Cl)c(=O)c23)CO1 (centres undefined),0.9,·,1,57*,0.4,4
CCOc1ccccc1N(CC(=O)NCc1ccccc1)C(=O)CCC(=O)Nc1cc(C)ccn1,1,-1.3,1,-9,1.1,10
Cc1ccc2cc(C3C(C#N)=C(N)Oc4c3ccc3cccnc43)c(=O)[nH]c2c1 (centres undefined),0.8,·,0.6,39,0.6,16
CCOC(=O)c1ccccc1-c1csc(N)n1,1,1.3,0.9,81*,0.2,6
CC(Sc1nnc(-c2ccccc2)c(-c2ccccc2)n1)C(=O)Nc1ncc(Cl)cc1Cl (centres undefined),0.9,·,1,53*,0.5,-11
CC(C)N1CC=C2C(C#N)=C(N)C(C#N)(C#N)C(c3ccccc3)C2C1 (centres undefined),0.7,-4.2*,0.8,27,0.7,0
O=C(COc1ccccc1)c1cn(CC(=O)N2CCCC2)c2ccccc12,1.1,-0.025,1.1,94*,0.1,-1
COc1cc(/C=C(\C#N)c2nn(CCO)c(N)c2C#N)cc(OC)c1OC,1.6,-0.0058,2.2*,10,0.9,2
CCN(Cc1ccccc1)C(=O)COC(=O)Cn1cnc2ccccc21,1,0.28,1,10,0.9,6
CCN1CCN(C(=O)NC(c2ccc(C)c(F)c2)C(Cl)Cl)CC1 (centres undefined),1.1,-0.22,1.1,0,1,11
Cc1ccc(CNC(=O)c2ccc3c(=O)n(CC4CCCO4)c(=S)[nH]c3c2)cc1 (centres undefined),0.9,-0.087,0.8,7,0.9,-23
CCc1c(C)nc2c(C)cccc2c1SCCC#N,1.6,-0.57,1.9,7,0.9,6
COc1cccc(/C=N/Nc2ccc(S(=O)(=O)O)cc2)c1O,1.4,-0.49,2.1*,11,0.9,13
COc1ccc(C(=O)N2CCN(Cc3cc(OC)c(O)c(OC)c3)CC2)cc1OC,0.7,·,0.4,29,0.7,55*
O=C(NC(Cc1c[nH]c2ccccc12)C(=O)NCCCN1CCOCC1)c1cccs1 (centres undefined),0.9,-1.3,0.9,20,0.8,-2
CCCC(=O)NC(c1cccs1)c1cc([N+](=O)[O-])c2cccnc2c1O (centres undefined),1,-0.59,0.4,43,0.6,42
CCOC(=O)C(C(=O)OCC)c1cc(Br)c2noc3c2c1C(=O)c1ccccc1-3,0.7,·,0.5,62*,0.4,56*
Cc1ccc(NNS(=O)(=O)c2ccc(C)cc2)cc1,1.1,·,2*,20,0.8,9
COc1ccccc1NC(=O)CN1CCN(CC(=O)Nc2ccc(Cl)c(C(F)(F)F)c2)CC1,1.3,-2.5*,1.7,10,0.9,10
c1ccc(Nc2cccc(Nc3ccccc3)n2)cc1,0.4,·,0.6,55*,0.5,20
C/C(=N\NC(=O)c1cc(C)oc1C)c1ccc(N2CCOCC2)cc1,1.1,-0.2,1.1,9,0.9,11
